Assay results published in ChEMBL document CHEMBL1138691, “Substituted furo[3,2-b]pyridines: novel bioisosteres of 5-HT 1F receptor agonists” (Bioorg Med Chem Lett, 2004).

What was measured:
[1] = Ratio of the Ki value for human 5-HT1B receptor versus human 5-HT1F receptor
Outline: (§1)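 Selectivity ratio: Ki at human 5-HT1A, 5-HT1B or 5-HT1D receptor divided by Ki at human 5-HT1F receptor. Each Ki from radioligand binding in cell lines expressing the relevant human receptor, derived from two or more experiments.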

[2] = target: T1, 5-hydroxytryptamine receptor 1F (Homo sapiens, UniProt P30939); assay: In vitro binding affinity for human 5-hydroxytryptamine 1F receptor
T1 sequence (P30939 whole entry): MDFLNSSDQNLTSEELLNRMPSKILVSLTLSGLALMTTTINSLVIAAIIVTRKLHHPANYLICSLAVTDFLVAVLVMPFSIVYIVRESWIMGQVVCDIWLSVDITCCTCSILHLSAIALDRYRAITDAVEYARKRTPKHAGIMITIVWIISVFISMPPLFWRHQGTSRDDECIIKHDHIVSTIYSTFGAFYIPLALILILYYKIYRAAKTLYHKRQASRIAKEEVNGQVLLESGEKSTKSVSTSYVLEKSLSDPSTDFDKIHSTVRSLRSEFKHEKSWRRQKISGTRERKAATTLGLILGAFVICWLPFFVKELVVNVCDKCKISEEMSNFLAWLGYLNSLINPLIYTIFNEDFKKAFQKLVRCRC
Outline: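 Radioligand binding in cell lines expressing the human 5-HT receptor; Ki reported as mean of three or more experiments with SEM.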

[3] = Ratio of the Ki value for human 5-HT1D receptor versus human 5-HT1F receptor; outline: as §1
[4] = Ratio of the Ki value for human 5-HT1A receptor versus human 5-HT1F receptor; outline: as §1
[5] = target: T1, 5-hydroxytryptamine receptor 1F; assay: Concentration required for stimulation of [35S]GTP-gamma-S, binding in mouse LM(tk-1) cells expressing the human 5-hydroxytryptamine 1F receptor; assay type: functional, cell-based
Outline: (§2)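 [35S]GTP-γ-S binding stimulated in mouse LM(tk-) cells expressing human 5-HT1F receptor; means of at least two separate experiments, each run in triplicate, with SEM.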

[6] = target: Serotonin (5-HT) receptor (Homo sapiens) (UniProt P30939+P41595+Q13639+P28222+P46098+P08908+P28221+P28223+P28335+P28566+P34969+P50406+P47898+A5X5Y0+O95264+Q70Z44+Q8WXA8); assay: Maximum stimulation of [35S]GTP-gamma-S, binding expressed relative to the maximal effect of 5-hydroxytryptamine; assay type: functional; outline: as §2

CN1CCC(c2c[nH]c3ccc(NC(=O)c4ccc(F)cc4)cc23)CC1
Selectivity ratio [1]: 85 | Ki [2]: 1.6 nM | Selectivity ratio [3]: 86 | Selectivity ratio [4]: 7

CN1CCC(c2coc3ccc(NC(=O)c4ccc(F)cc4Cl)nc23)CC1
Selectivity ratio [1]: 177 | EC50 [5]: 27.7 nM | Emax [6]: 92% | Ki [2]: 3 nM | Selectivity ratio [3]: 165 | Selectivity ratio [4]: 47

Cc1[nH]c2ccc(NC(=O)c3ccc(F)cc3)cc2c1CCN(C)C
Selectivity ratio [1]: 130 | Ki [2]: 8.2 nM | Selectivity ratio [3]: 200 | Selectivity ratio [4]: 32

CN1CCC(c2coc3ccc(NC(=O)c4c(F)cccc4Cl)nc23)CC1
Selectivity ratio [1]: 164 | EC50 [5]: 68.7 nM | Emax [6]: 87% | Ki [2]: 2.9 nM | Selectivity ratio [3]: 31 | Selectivity ratio [4]: 103

CN1CCC(c2coc3ccc(NC(=O)c4c(F)cc(F)cc4F)nc23)CC1
Selectivity ratio [1]: 181 | EC50 [5]: 91.7 nM | Emax [6]: 87% | Ki [2]: 2.3 nM | Selectivity ratio [3]: 62 | Selectivity ratio [4]: 57

CN1CCC(c2c[nH]c3ccc(NC(=O)c4ccc(F)cc4)nc23)CC1
Selectivity ratio [1]: 160 | Selectivity ratio [3]: 960 | Selectivity ratio [4]: 7.3

CN1CCC(c2coc3ccc(NC(=O)c4ccc(F)cc4)nc23)CC1
Selectivity ratio [1]: > 1000 | EC50 [5]: 66 nM | Emax [6]: 88% | Ki [2]: 3.1 nM | Selectivity ratio [3]: > 1000 | Selectivity ratio [4]: 134

Cc1oc2ccc(NC(=O)c3ccc(F)cc3)nc2c1CCN(C)C
Selectivity ratio [1]: 42 | Ki [2]: 13.5 nM | Selectivity ratio [3]: 19 | Selectivity ratio [4]: 65
